Results published in PubChem BioAssay AID624393 (The Scripps Research Institute Molecular Screening Center, 2012).
Values joined by “and” are separate entries in the source; they are usually repeats but may differ in a detail not shown here. Equal values may be shown once.

Target: Induced myeloid leukemia cell differentiation protein Mcl-1 (Homo sapiens) (UniProt Q07820)
Assay: MCL1 binding to BIM-BH3 peptide, inhibitors, late-stage follow-up, biochemical, fluorescence polarization, assay provider data, probe compound (AID 624393)
Settings: GST-MCL1 / FITC-Bim BH3 peptide
Method in brief: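 signal = fluorescence polarization (mP) | assay system = E. coli-expressed GST-MCL1 fusion protein with FITC-labelled Bim BH3 peptide | input = GST-MCL1 fusion protein at 12.5 nM | doses = compound dilution series in DMSO | buffer or medium = PBS with 0.001% Brij | times = 20 min at room temperature | probe or stimulus = FITC-labelled Bim BH3 peptide probe at 4 nM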

Chain of Induced myeloid leukemia cell differentiation protein Mcl-1 (Homo sapiens) (Q07820 whole entry, looked up): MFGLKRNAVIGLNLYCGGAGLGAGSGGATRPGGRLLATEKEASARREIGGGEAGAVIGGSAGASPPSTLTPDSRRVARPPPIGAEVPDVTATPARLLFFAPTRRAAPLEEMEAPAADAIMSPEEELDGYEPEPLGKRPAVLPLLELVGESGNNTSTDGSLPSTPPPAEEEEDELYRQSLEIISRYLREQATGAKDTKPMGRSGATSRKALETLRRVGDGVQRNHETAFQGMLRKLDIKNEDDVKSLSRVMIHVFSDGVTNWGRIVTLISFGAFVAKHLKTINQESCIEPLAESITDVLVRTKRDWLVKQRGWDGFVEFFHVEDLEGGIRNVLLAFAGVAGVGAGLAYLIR

**Q.** `CCN1CCN(C(c2ccc(C(F)(F)F)cc2)c2ccc3cccnc3c2O)CC1` (stereo unspecified) was tested. Which IC50 did it give?
**A.** 250 nM and 310 nM
